{"source": "ChEMBL document CHEMBL4261642", "about": "“Design, synthesis, and ex vivo evaluation of a selective inhibitor for retinaldehyde dehydrogenase enzymes” (Bioorg Med Chem, 2018)", "key": {"Retinal dehydrogenase 2 [1]": {"biological_target": "T1, Retinal dehydrogenase 2 (Gallus gallus, UniProt O93344)", "T1 sequence (O93344 whole entry)": "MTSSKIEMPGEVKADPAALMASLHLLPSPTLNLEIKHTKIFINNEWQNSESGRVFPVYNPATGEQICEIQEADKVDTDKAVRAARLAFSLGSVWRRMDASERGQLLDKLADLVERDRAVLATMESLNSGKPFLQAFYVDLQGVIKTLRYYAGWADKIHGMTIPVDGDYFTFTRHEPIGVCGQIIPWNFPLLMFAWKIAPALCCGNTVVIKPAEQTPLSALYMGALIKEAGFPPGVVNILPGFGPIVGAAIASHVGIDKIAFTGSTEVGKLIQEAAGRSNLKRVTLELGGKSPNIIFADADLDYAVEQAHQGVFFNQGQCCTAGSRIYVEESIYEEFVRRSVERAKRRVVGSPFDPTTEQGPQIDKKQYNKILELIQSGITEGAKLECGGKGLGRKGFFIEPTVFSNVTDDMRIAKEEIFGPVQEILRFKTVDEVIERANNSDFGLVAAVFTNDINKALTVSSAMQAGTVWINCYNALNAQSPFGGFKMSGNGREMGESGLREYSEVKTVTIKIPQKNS", "experiment": "Inhibition of RALDH2 in choroidal cytosol fraction from 4 day recovering chick assessed as inhibition of ATRA synthesis pre-incubated for 20 mins followed by […] addition and measured after 30 mins by HPLC analysis"}, "Gallus gallus": {"organism": "Gallus gallus", "experiment": "Inhibition of N-terminal His6-tagged recombinant chick RALDH3 expressed in Escherichia coli BL21(DE3) cells at 250 nM using RAL as substrate assessed as Km preincubated for 20 mins followed by substrate addition and measured after 30 mins in presence of NADH by fluorescence assay (reference value: 84.45 +/- 30.99 microM)"}, "[2]": {"biological_target": "T2, Retinal dehydrogenase 2 (Gallus gallus) (UniProt O93344)", "T2 sequence (whole entry)": "T1 sequence (O93344 whole entry)", "experiment": "Inhibition of RALDH2 in choroidal cytosol fraction from 4 day recovering chick assessed as inhibition of ATRA synthesis at 0.1 to 6 uM pre-incubated for 20 mins followed by […] addition and measured after 30 mins by HPLC analysis", "method_in_brief": "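Choroid cytosol fractions (100,000 × g supernatant) from 4-day recovering chick eyes pre-incubated 20 min at 37°C with 0.01–6 μM inhibitor or DMSO. Reaction started with 4 mM NAD+ and 25 μM all-trans-retinaldehyde, 30 min at 37°C. ATRA extracted and quantified by reverse-phase HPLC (350 nm, MS). Two experiments, n = 3–5 each.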"}, "[3]": {"biological_target": "T2, Retinal dehydrogenase 2 (Gallus gallus)", "experiment": "Inhibition of N-terminal His6-tagged recombinant chick RALDH2 expressed in Escherichia coli BL21(DE3) cells at 250 nM using RAL as substrate assessed as enzyme recovery preincubated with compound and 250 uM NAD+ up to 80 mins and measured after 30 mins in presence of NAD+ by fluorescence assay", "set-up": "scale not given: the % may be the effect or the level left", "method_in_brief": "(§1)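 Chick RALDH2 (91 nM) pre-incubated with 250 nM inhibitor for 0–80 min at 37°C, alone or with 250 μM retinaldehyde or 250 μM NAD+. Reaction then started with the missing substrate and/or cofactor (250 μM retinaldehyde, 4 mM NAD), 30 min at 37°C. Fluorimetric NADH; % activity remaining. Triplicates.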"}, "[4]": {"biological_target": "T3, Retinal dehydrogenase 2 (Homo sapiens) (UniProt O94788)", "T3 sequence (whole entry)": "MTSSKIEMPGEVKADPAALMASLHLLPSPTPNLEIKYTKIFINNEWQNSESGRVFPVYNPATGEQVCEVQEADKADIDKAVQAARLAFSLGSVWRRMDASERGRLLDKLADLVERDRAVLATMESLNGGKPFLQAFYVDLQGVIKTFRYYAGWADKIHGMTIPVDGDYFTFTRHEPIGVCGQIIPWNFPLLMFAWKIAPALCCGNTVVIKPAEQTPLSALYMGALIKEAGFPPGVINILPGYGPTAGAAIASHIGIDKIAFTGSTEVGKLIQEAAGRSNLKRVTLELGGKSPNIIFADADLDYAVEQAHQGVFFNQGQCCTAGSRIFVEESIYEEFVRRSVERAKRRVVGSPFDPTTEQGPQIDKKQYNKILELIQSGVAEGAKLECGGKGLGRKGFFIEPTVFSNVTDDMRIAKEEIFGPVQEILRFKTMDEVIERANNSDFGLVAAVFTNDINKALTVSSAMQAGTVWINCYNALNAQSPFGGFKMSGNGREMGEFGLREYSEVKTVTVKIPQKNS", "experiment": "Inhibition of RALDH2 (unknown origin) […] assessed as time dependence ratio (kinact/KI)"}, "Retinal dehydrogenase 2 [5]": {"biological_target": "T1, Retinal dehydrogenase 2", "experiment": "(§2) Inhibition of N-terminal His6-tagged recombinant chick RALDH2 expressed in Escherichia coli BL21(DE3) cells up to 500 nM using RAL as substrate preincubated up to 40 mins followed by substrate addition and measured after 30 mins in presence of NADH by fluorescence assay", "method_in_brief": "(§3)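 Chick RALDH2 pre-incubated 10, 20 and 40 min with 0–500 nM inhibitor, then assayed with retinaldehyde/NAD+ by fluorimetric NADH. kobs taken from linear regression of log % activity remaining versus pre-incubation time. KI and kinact obtained by nonlinear regression of kobs versus inhibitor concentration.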"}, "[6]": {"biological_target": "T2, Retinal dehydrogenase 2 (Gallus gallus)", "experiment": "Inhibition of N-terminal His6-tagged recombinant chick RALDH2 expressed in Escherichia coli BL21(DE3) cells at 250 nM using RAL as substrate assessed as remaining activity incubated up to 80 mins in presence of all-trans-retinaldehyde folowed by substrate addition and measured after 30 mins in presence of NAD+ by fluorescence assay", "method_in_brief": "as §1"}, "[7]": {"biological_target": "T2, Retinal dehydrogenase 2 (Gallus gallus)", "experiment": "Inhibition of RALDH2 in living intact choroid isolated from normal chick eyes assessed as inhibition of ATRA synthesis after 24 hrs in presence of retinaldehyde and NAD+"}, "[8]": {"biological_target": "T2, Retinal dehydrogenase 2 (Gallus gallus)", "experiment": "Inhibition of RALDH2 in choroidal cytosol fraction from control chick assessed as inhibition of ATRA synthesis at 0.1 to 6 uM pre-incubated for 20 mins followed by […] addition and measured after 30 mins by HPLC analysis"}, "[9]": {"biological_target": "T2, Retinal dehydrogenase 2 (Gallus gallus)", "experiment": "Inhibition of N-terminal His6-tagged recombinant chick RALDH2 expressed in Escherichia coli BL21(DE3) cells at 50 nM using RAL as substrate assessed as remaining activity preincubated for 20 mins followed by compound washout by ultrafiltration and subsequent addition of substrate and measured after 30 mins in presence of NADH by fluorescence assay (reference value: 100.0 +/- 11.57%)", "method_in_brief": "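Chick RALDH2 (91 nM) pre-incubated 20 min with 0–50 nM inhibitor. Unbound inhibitor removed by ultrafiltration before adding 250 μM retinaldehyde and 4 mM NAD+, 30 min at 37°C. NADH measured fluorimetrically. Activity expressed as % of vehicle. Triplicates; one-way ANOVA with Bonferroni test.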"}, "[10]": {"biological_target": "T2, Retinal dehydrogenase 2 (Gallus gallus)", "experiment": "as §2, with “as substrate assessed as inactivation rate constant preincubated up” for “as substrate preincubated up”", "method_in_brief": "as §3"}}, "note": "pIC50, pKi: −log10 of the molar value. Activity calls are given as the source filed them. The calls are words filed in the database; no cut-off is given here.", "data": [{"smiles": "CC1=C(/C=C/C(C)=C/C=C/C(C)=C/C(=O)C(Cl)Cl)C(C)(C)CCC1", "values": [{"measurement": "pIC50", "setting": "Retinal dehydrogenase 2 [1]", "value": 7.27}, {"measurement": "Km", "setting": "Gallus gallus", "value": 46.1, "unit": "µM"}, {"measurement": "inhibition", "setting": "[2]", "value": "70 to 96", "unit": "%"}, {"measurement": "Activity", "setting": "[3]", "value": "52 to 65", "unit": "%"}, {"measurement": "kinact/KI", "setting": "[4]", "value": "1550 to 233000", "unit": "M⁻¹ s⁻¹"}, {"measurement": "pKi", "setting": "Retinal dehydrogenase 2 [5]", "value": 6.89}, {"measurement": "inhibition", "setting": "[6]", "value": "Active"}, {"measurement": "inhibition", "setting": "[7]", "value": "inactive"}, {"measurement": "inhibition", "setting": "[8]", "value": "92 to 99", "unit": "%"}, {"measurement": "Activity", "setting": "[9]", "value": 23, "unit": "%"}, {"measurement": "Kinact", "setting": "[10]", "value": 0.0159, "unit": "min⁻¹"}]}]}
